# An excerpt weighted towards active compounds, which were near 3.5% of everything screened.
# MrgX1 PAM: positive allosteric modulators of MrgX1, primary screen, HEK293 cells, Fluo-4 calcium flux; B-score at 10 µM; 0.63% of 310,000 active; FDSS; stronger effect = higher value; Mas-related G-protein coupled receptor member X1 (Homo sapiens), Q96LB2;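 active means plate-corrected calcium response at least 3 library SD above typical, normal starting fluorescence, not activating the receptor alone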;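 further: compound read alongside a low EC10 to EC30 dose of BAM8-22 agonist; peak minus trough fluorescence over baseline measured at the second addition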
# Target sequence (Q96LB2 whole entry, looked up): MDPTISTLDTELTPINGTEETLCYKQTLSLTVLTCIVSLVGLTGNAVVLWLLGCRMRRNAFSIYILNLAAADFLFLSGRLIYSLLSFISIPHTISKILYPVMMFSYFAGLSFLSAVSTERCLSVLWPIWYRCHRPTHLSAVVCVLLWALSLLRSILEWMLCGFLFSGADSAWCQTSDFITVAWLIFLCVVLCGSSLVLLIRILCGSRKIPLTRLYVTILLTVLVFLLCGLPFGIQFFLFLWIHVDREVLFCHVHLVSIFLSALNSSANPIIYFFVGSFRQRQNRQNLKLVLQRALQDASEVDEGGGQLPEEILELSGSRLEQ
# MrgX1 ag: agonists of human MrgX1 receptor, primary screen, HEK293 cells, Fluo-4 calcium flux. Mas-related G-protein coupled receptor member X1 (Homo sapiens), Q96LB2. Fluo-4 calcium fluorescence, agonist mode; stronger effect = higher value. B-score at 10 µM. 0.44% of 310,000 active;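 active means calcium response B-score plate-corrected fluorescence ratio at least 3 library SD, with starting fluorescence B-score inside 5 SD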
#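 Test system: Stable human MrgX1 HEK293 cell line | Schedule: Overnight plating before 1 h dye loading | Read-out basis: Baseline-normalised fluorescence change ratio, B-scored | Detection: Kinetic calcium dye fluorescence, Fluo-4 NW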
# RGS4 act: RGS4 potentiators or activators, primary screen, cell-based, HEK293 M3R inducible RGS4, calcium flux | B-score at 10 µM | carbachol calcium flux Fluo4; stronger effect = lower value | 0.92% of 310,000 active;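 active means B-score of the integrated calcium signal more than 4 SD below the library mean, with starting fluorescence not abnormally high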;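 further: negative B-score means reduced calcium response which marks RGS4 activation or potentiation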
#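 Also added: carbachol at ECmax as muscarinic agonist stimulus; Assay system: HEK293 cells with stable M3R and inducible RGS4; Timing: overnight RGS4 induction, 30 min dye load 37 °C, 20 min compound RT; Measured by: Fluo4-AM (2 µM) calcium-flux fluorescence, kinetic read.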
# RGS4 inh: RGS4 inhibitors, primary screen, cell-based, HEK293 M3R inducible RGS4, calcium flux; B-score at 10 µM; Fluo-4 calcium flux; stronger effect = higher value; triggered by carbachol at its EC20; Regulator of G-protein signaling 4 (Homo sapiens), P49798; AID 463165, 2010; 0.45% of 310,000 active;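 active means B-score, a plate-corrected calcium signal, over three deviations above library mean, with baseline fluorescence within five deviations of library mean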;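 further: RGS4 expression induced by doxycycline in cells with stable M3 receptor; B-score is computed from the integrated fluorescence ratio over baseline after carbachol; higher B-score means a larger calcium signal and so more RGS4 inhibition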
# Target sequence (P49798 whole entry, looked up): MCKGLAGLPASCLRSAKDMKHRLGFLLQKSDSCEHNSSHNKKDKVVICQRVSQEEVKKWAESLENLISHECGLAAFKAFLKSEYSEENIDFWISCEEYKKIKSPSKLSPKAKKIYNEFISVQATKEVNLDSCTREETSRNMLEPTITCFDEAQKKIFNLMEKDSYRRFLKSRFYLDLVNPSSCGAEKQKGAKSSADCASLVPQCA
# MrgX1 antagonist: antagonists of human MrgX1 receptor, primary screen, HEK293 cells, Fluo-4 calcium flux | B-score at 10 µM | BAM8-22 antagonism; stronger effect = lower value | 1.3% of 310,000 active;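 active means calcium-response B-score plate-corrected more than 3 library SD below zero, starting fluorescence within 5 deviations, no agonist response on first addition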;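 further: peak minus trough fluorescence over baseline after final BAM8-22 challenge near maximal dose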
# MrgX1 ag confirm: MrgX1 receptor agonists, duplicate retest, confirmation, HEK293 cells, Fluo-4 calcium flux; shares compounds with MrgX1 ag; Fluo-4 calcium fluorescence, FDSS; activation, % at 10 µM; 78% of 600 active; AID 602412, 2012;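 active means calcium signal rise, corrected for plate position, at least 3 library SD high, with starting brightness within 5 such deviations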
# HEK293 Ca flux: nonspecific calcium signal in parental HEK293, confirmation, counter-screen for MrgX1 antagonist project, parental HEK293 cells, Fluo-4 calcium flux; shares compounds with MrgX1 antagonist; Fluo-4 calcium fluorescence, FDSS; fluorescence ratio F(max-min)/F0 at 10 µM; 2% of 4,000 active;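 active means duplicate-averaged calcium fluorescence ratio at least three times the standard deviation of buffer wells, a nonspecific response in parental cells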
# HEK293 Ca counter: calcium response in parental HEK293 cells, primary screen, counter-screen for MrgX1 allosteric activator project, cell-based, Fluo-4 calcium flux, duplicate. shares compounds with MrgX1 antagonist. fluorescence ratio F(max-min)/F0 at 10 µM. 0.4% of 4,000 active. Fluo-4 fluorescence ratio; stronger effect = higher value. AID 624114, 2012;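 active means calcium fluorescence ratio, averaged over duplicates, at least 3 SD of the buffer-well ratio, meaning a nonspecific response in receptor-free cells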;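 further: untransfected parental HEK293 lacking MrgX1 used as counterscreen for MrgX1 allosteric activators; fluorescence change taken during the second addition on a kinetic imager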
# HEK293 Ca cntr2: calcium response in parental HEK293 cells, primary screen, counter-screen for MrgX1 agonist project, cell-based, Fluo-4 calcium flux, duplicate, agonist mode; shares compounds with MrgX1 antagonist; Fluo-4 calcium fluorescence (FDSS); stronger effect = higher value; fluorescence ratio F(max-min)/F0 at 10 µM; 8.7% of 4,000 active;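 active means calcium fluorescence ratio at least three times the spread of buffer wells, meaning a non-specific response in parental cells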
# Numbers stand for hits; – = inactive; · = not tested or not shown.
SMILES,MrgX1 PAM,MrgX1 ag,RGS4 act,RGS4 inh,MrgX1 antagonist,MrgX1 ag confirm,HEK293 Ca flux,HEK293 Ca counter,HEK293 Ca cntr2
COc1ccc(C(=O)NNC(=S)NC(=O)c2cccs2)cc1,–,122,–,–,–,339%,–,–,94
CCOc1ccc(N/C(N)=N/c2nc(C)cc(C)n2)cc1,–,142,–,–,–,434%,–,–,94
CCOC(=O)/C(C#N)=C/c1cn(CCC(=O)O)nc1-c1ccc(OC)cc1,–,–,–,–,–,·,·,·,·
N#CC1=C(N)Oc2c(oc(CO)cc2=O)C1c1ccsc1 (configuration not stated),–,–,–,–,–,·,·,·,·
COc1ccc(C(=O)NC(=S)NNC(=O)[C@H]2C[C@@H]2c2ccccc2)cc1OC,–,67,–,–,–,378%,–,–,72
O=C(NC(=S)NNC(=O)c1cccs1)c1ccccc1,–,132,–,–,–,547%,–,–,107
CC(=O)c1sc(NC(=O)C(C)Oc2ccc3c(C)cc(=O)oc3c2)nc1C (configuration not stated),–,–,–,–,–,·,·,·,·
c1ccc(CNc2ncnc3scc(-c4cccs4)c23)nc1,–,27,–,–,–,160%,–,–,–
CCCCn1c(N)c(N(CC)C(=O)c2ccccc2F)c(=O)[nH]c1=O,–,–,–,–,–,·,·,·,·
CC1CCN(C(=O)CSc2nnc3ccc(-c4cccnc4)nn23)CC1,–,–,–,–,–,·,·,·,·
CCOc1ccc(CSC(=N)N)cc1Cl,–,33,–,–,–,179%,–,–,–
CN1CCN(C(=O)NC2CCCCC2)CC1,–,–,–,–,–,·,·,·,·
Cc1onc(-c2ccccc2)c1C(=O)NNC(=S)NC(=O)c1ccc2c(c1)OCO2,–,77,–,–,–,412%,–,–,104
Cc1cccc(C(=O)NC(=S)NNC(=O)c2cccs2)c1,–,173,–,–,–,647%,–,–,140
NS(=O)(=O)c1cccc(NS(=O)(=O)c2ccc(/C=C/C(=O)O)cc2)c1,–,–,–,–,–,·,·,·,·
Cc1cc(C)cc(NC(=O)c2cc(C)nc3ccccc23)c1,–,–,–,–,–,·,·,·,·
COc1ccc(C2C=C(c3ccccc3)Nc3nnnn32)cc1 (configuration not stated),–,33,–,–,–,–,–,–,–
CCCCC(=O)NC(=S)NNC(=O)c1ccc(OC)cc1,–,98,–,–,–,578%,–,–,97
Cc1ccc(/C=N/NC(=O)NC2CCCCC2)o1,–,–,–,–,–,·,·,·,·
Cc1ccccc1C(=O)OC1CCCN(C)C1 (configuration not stated),–,–,–,–,–,·,·,·,·
Cc1ccc(C(=O)N/N=C/c2ccc(OC(=O)c3ccccc3Cl)cc2)cn1,–,–,–,–,–,·,·,·,·
CCC1(C)Cc2ccccc2-c2nc(NCCCO)n(C)c(=O)c21 (configuration not stated),–,–,–,–,–,·,·,·,·
Nc1nc2ccccc2n1Cc1ccc(Cl)c(Cl)c1,–,36,–,–,–,164%,–,–,–
Cc1[nH][nH]c(=O)c1C(c1ccc(-c2cccc(Cl)c2)o1)c1c(C)[nH][nH]c1=O,–,29,–,–,–,198%,–,–,56
Cc1cc(NC(=O)CN2C(=O)NC3(CCCCCC3)C2=O)no1,–,–,–,–,–,·,·,·,·
SMILES,MrgX1 PAM,MrgX1 ag,RGS4 act,RGS4 inh,MrgX1 antagonist,MrgX1 ag confirm,HEK293 Ca flux,HEK293 Ca counter,HEK293 Ca cntr2
Cc1cc(C)nc(/N=C(\N)Nc2ccc(SC(F)F)cc2)n1,–,57,–,–,–,444%,–,–,98
Cc1ccc(S(=O)(=O)N2CCC(C(=O)Nc3ccc(S(=O)(=O)N4CCCC4)cc3)CC2)cc1C,–,–,–,–,–,·,·,·,·
NCC12CC3CC(C1)CC(c1ccc(Cl)cc1)(C3)C2,–,34,-7.2,–,–,135%,–,–,–
CC1CC2(CCCCC2)N2C(=O)C(=O)c3cccc1c32 (configuration not stated),–,46,–,–,–,196%,–,–,–
CCOC(=O)N1CCN(C(=O)c2c[nH]c3ccc(S(=O)(=O)N(C)c4ccc(OCC)cc4)cc3c2=O)CC1,–,–,–,–,–,·,·,·,·
Cn1nc(CC(=O)NC2CCCCCCCCCCC2)c2ccccc2c1=O,–,–,–,–,–,·,·,·,·
Cc1ccc(C)c(N/C(N)=N/c2nc(C)cc(C)n2)c1,–,59,–,–,–,385%,–,–,85
O=C(CSc1nnc(-c2cccs2)o1)N1CCc2ccccc21,–,–,–,–,–,·,·,·,·
Cc1ccc(-n2ncc3c(NCc4ccc5c(c4)OCO5)ncnc32)c(C)c1,–,32,–,–,–,224%,–,–,48
C/C(=N/NC(=O)CC1N=C(Cc2ccccc2)NNC1=O)c1cccnc1 (configuration not stated),–,–,–,–,–,·,·,·,·
COc1ccc(Cl)cc1NC(=O)CN(C)C(=O)c1n[nH]c2ccccc12,–,–,–,–,–,·,·,·,·
CCOC(=O)Nc1cc(NC(=O)OCC)c(C)nc1C,–,–,–,–,–,·,·,·,·
COc1cccc(C(=O)O/N=C(\N)c2ccc(C)cc2)c1,–,–,–,–,–,·,·,·,·
NS(=O)(=O)c1ccc(NS(=O)(=O)c2ccc3c(c2)OCCO3)cc1,–,–,–,–,–,·,·,·,·
COc1ccc(N(CC(=O)Nc2cc(OC)ccc2OC)S(C)(=O)=O)cc1,–,–,–,–,–,·,·,·,·
O=C1NC(=S)N/C1=C/c1cccc2ccccc12,–,–,–,–,–,·,·,·,·
COc1ccccc1-c1ccc(/C=C2\C=CC(=O)O2)o1,–,91,–,–,–,–,0.2,–,–

# Assay outcomes as filed in PubChem BioAssay.
